Measured values published in ChEMBL document CHEMBL3763021 (Eur J Med Chem, 2016).
One block for each compound: values may come before it.

Columns and labels:
[1] = Inhibition of Sonic-induced hedgehog signalling in mouse NIH3T3 cells after 48 hrs by Gli-luciferase reporter assay; assay type: cell-based; settings: NIH3T3, 48 h
Method in brief: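 NIH3T3 cells stably carrying a Gli-luciferase reporter were kept in DMEM with 10% FBS and 1 µg/mL puromycin, then seeded at 2×10^4 cells/well overnight at 37 °C. Compounds at 0.05–300 nM (8 concentrations) were added in medium with 0.5% FBS and 0.7 µg/mL Sonic Hh agonist, n=4 wells, for 48 h. Readout was the Firefly/Renilla luciferase ratio in lysates.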

[2] = system: Mus musculus; test: Toxicity in BALB/C mouse xenografted with human LS174T cells assessed as mortality at 75 mg/kg, bid administered for 10 days; assay type: organism-based; settings: in vivo, 240 h
Method in brief: (§1)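 Male BALB/C nude mice (18–20 g) kept under SPF conditions. LS-174T cells at 2.5×10^7 cells/mL injected subcutaneously into the right flank. Once tumors reached about 100 mm3, mice were randomized to groups of 6 (vehicle group n = 9) and dosed orally once or twice daily for 10 days. Controls received solvent. Body weight and tumor volume were measured twice weekly and deaths recorded.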

[3] = system: LS174T; test: Antitumor activity against human LS174T cells xenografted in BALB/C mouse assessed as tumor weight inhibition at 75 mg/kg, bid administered for 10 days measured twice per week; assay type: functional; settings: 240 h, read-out: TGI
Method in brief: (§2)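 Male BALB/c nude mice, 18–20 g, kept under SPF conditions. LS-174T cells at 2.5×10^7 cells/mL were injected s.c. into the right flank, and tumors were grown to about 100 mm3. Mice were randomized, n=6 treated and n=9 vehicle. Oral dosing ran qd or bid for 10 days; vehicle controls got the same volume of solvent. Tumor volume = length×width²/2, measured twice weekly. IR = (control − treated)/control for tumor weight or volume at day 10.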

[4] = Cmax in Sprague-Dawley rat at 5 mg/kg, po by LC/MS/MS analysis; assay type: ADME, organism-based; set-up: dose 5 mg/kg, route oral; settings: in vivo
Method in brief: (§3)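 Male SD rats, 180–240 g, 3 per compound; single dose of 1 mg/kg iv or 5 mg/kg po, dosing volume 5 mL/kg. Blood was sampled from 2 min to 24 h and centrifuged at 4 °C. Plasma underwent protein precipitation, then LC/MS/MS in SRM mode with an internal standard. Parameters were derived by noncompartmental analysis.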

[5] = AUC (0 to t) in Sprague-Dawley rat at 5 mg/kg, po by LC/MS/MS analysis; assay type: ADME, organism-based; settings: in vivo; method in brief: as §3
[6] = Clearance in Sprague-Dawley rat at 5 mg/kg, po by LC/MS/MS analysis; assay type: ADME, organism-based; settings: in vivo; method in brief: as §3
[7] = Mean resident time (0 to t) in Sprague-Dawley rat at 5 mg/kg, po by LC/MS/MS analysis; assay type: ADME, organism-based; settings: in vivo; method in brief: as §3
[8] = Half life in Sprague-Dawley rat at 5 mg/kg, po by LC/MS/MS analysis; assay type: ADME, organism-based; settings: in vivo; method in brief: as §3
[9] = Oral bioavailability in Sprague-Dawley rat at 5 mg/kg; assay type: ADME, organism-based; settings: in vivo; method in brief: as §3
[10] = system: LS174T; test: Antiproliferative activity against human LS174T cells after 72 hrs by CellTiter-Glo luminescent cell viability assay; assay type: functional, cell-based
Method in brief: (§4)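 Cells were grown in DMEM with 10% FBS, seeded at a density suited to each line, and left 24 h at 37 °C. Compounds were prepared in DMSO, diluted in medium over a concentration series starting at 100 µM, and applied for 72 h. CellTiter-Glo reagent was added for 30 min at room temperature before reading luminescence. IC50 came from four-parameter curve fitting.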

[11] = Antiproliferative activity against human PC3 cells after 72 hrs by CellTiter-Glo luminescent cell viability assay; assay type: functional, cell-based; settings: PC-3, 72 h; method in brief: as §4
[12] = Antiproliferative activity against human BxPC3 cells after 72 hrs by CellTiter-Glo luminescent cell viability assay; assay type: functional, cell-based; settings: BXPC-3, 72 h; method in brief: as §4
[13] = system: Rattus norvegicus; test: Apparent volume of distribution in Sprague-Dawley rat at 5 mg/kg, po by LC/MS/MS analysis; settings: in vivo
[14] = Cmax in Sprague-Dawley rat at 1 mg/kg, iv by LC/MS/MS analysis; assay type: ADME, organism-based; set-up: dose 1 mg/kg, route intravenous; settings: in vivo; method in brief: as §3
[15] = AUC (0 to t) in Sprague-Dawley rat at 1 mg/kg, iv by LC/MS/MS analysis; assay type: ADME, organism-based; settings: in vivo
Method in brief: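 Male SD rats, 3 per compound, 180–240 g, single iv dose at 1 mg/kg, dosing volume 5 mL/kg. Blood sampled at 2, 5, 15, 30 min and 1, 2, 4, 6, 8, 10, 24 h, then centrifuged at 4 °C. Plasma protein-precipitated and analysed by LC/MS/MS in SRM mode with internal standard. AUC(0-t) obtained by noncompartmental analysis.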

[16] = Apparent volume of distribution in Sprague-Dawley rat at 1 mg/kg, iv by LC/MS/MS analysis; settings: in vivo
[17] = Clearance in Sprague-Dawley rat at 1 mg/kg, iv by LC/MS/MS analysis; assay type: ADME, organism-based; settings: in vivo; method in brief: as §3
[18] = Mean resident time (0 to t) in Sprague-Dawley rat at 1 mg/kg, iv by LC/MS/MS analysis; assay type: ADME, organism-based; settings: in vivo; method in brief: as §3
[19] = Half life in Sprague-Dawley rat at 1 mg/kg, iv by LC/MS/MS analysis; assay type: ADME, organism-based; settings: in vivo; method in brief: as §3
[20] = system: LS174T; test: Antitumor activity against human LS174T cells xenografted in BALB/C mouse assessed as tumor weight inhibition at 37.5 mg/kg, qd administered for 10 days measured twice per week; assay type: functional; settings: 240 h, read-out: TGI; method in brief: as §2
[21] = system: LS174T; test: Antitumor activity against human LS174T cells xenografted in BALB/C mouse assessed as tumor weight inhibition at 75 mg/kg, qd administered for 10 days measured twice per week; assay type: functional; settings: 240 h, read-out: TGI; method in brief: as §2
[22] = system: LS174T; test: Antitumor activity against human LS174T cells xenografted in BALB/C mouse assessed as tumor weight inhibition at 150 mg/kg, qd administered for 10 days measured twice per week; assay type: functional; settings: 240 h, read-out: TGI; method in brief: as §2
[23] = system: Mus musculus; test: Toxicity in BALB/C mouse xenografted with human LS174T cells assessed as mortality at 37.5 to 150 mg/kg, qd administered for 10 days; assay type: organism-based; settings: in vivo, 240 h; method in brief: as §1
[24] = system: Mus musculus; test: Toxicity in BALB/C mouse xenografted with human LS174T cells assessed as loss of body weight at 75 mg/kg, bid administered for 10 days measured twice per week; assay type: organism-based; settings: in vivo, 240 h; method in brief: as §1
[25] = system: Mus musculus; test: Toxicity in BALB/C mouse xenografted with human LS174T cells assessed as loss of body weight at 37.5 to 150 mg/kg, qd administered for 10 days measured twice per week; assay type: organism-based; settings: in vivo, 240 h; method in brief: as §1
[26] = system: LS174T; test: Antitumor activity against human LS174T cells xenografted in BALB/C mouse assessed as tumor volume inhibition at 75 mg/kg, bid administered for 10 days measured twice per week; settings: 240 h, read-out: TGI
[27] = system: LS174T; test: Antitumor activity against human LS174T cells xenografted in BALB/C mouse assessed as tumor volume inhibition at 37.5 mg/kg, qd administered for 10 days measured twice per week; assay type: functional; settings: 240 h, read-out: TGI; method in brief: as §2
[28] = system: LS174T; test: Antitumor activity against human LS174T cells xenografted in BALB/C mouse assessed as tumor volume inhibition at 75 mg/kg, qd administered for 10 days measured twice per week; assay type: functional; settings: 240 h, read-out: TGI; method in brief: as §2
[29] = system: LS174T; test: Antitumor activity against human LS174T cells xenografted in BALB/C mouse assessed as tumor volume inhibition at 150 mg/kg, qd administered for 10 days measured twice per week; assay type: functional; settings: 240 h, read-out: TGI; method in brief: as §2

SMILES: CS(=O)(=O)c1ccc(C(=O)Nc2ccc(Cl)c(-c3ccccn3)c2)c(Cl)c1 [VISMODEGIB]
Activity [2]: Non-toxic
inhibition in vivo at 75 mg/kg [3]: 11.8%
IC50 [1]: 7.2 nM
Cmax [4]: 3640 ng/mL
AUC(0-t) [5]: 22400 ng·h/mL
CL/F [6]: 4.68 mL/min/kg
MRT last [7]: 3.93 h
half-life [8]: 2.46 h
bioavailability [9]: > 100%
IC50 [10]: 45800 nM
IC50 [11]: 66800 nM
IC50 [12]: 48000 nM

SMILES: Cc1ccc(CN2CCCC2)cc1NC(=O)c1ccc(Nc2ncc(F)c(-c3ccc(OC(F)(F)F)cc3)n2)cc1
IC50 [1]: 5.16 nM

SMILES: Cc1ccc(CN2CCOCC2)cc1NC(=O)c1ccc(Nc2nccc(-c3ccc(OC(F)(F)F)cc3)n2)cc1
Activity [2]: Non-toxic
inhibition in vivo at 75 mg/kg [3]: 23.3%
IC50 [1]: 0.89 nM
Cmax [14]: 1200 ng/mL
Cmax [4]: 635 ng/mL
AUC(0-t) [15]: 2440 ng·h/mL
AUC(0-t) [5]: 6220 ng·h/mL
Vd [16]: 2.87 L/kg
Vd(app) [13]: 7.12872 L/kg
clearance [17]: 6.69 mL/min/kg
CL/F [6]: 12.3 mL/min/kg
MRT last [18]: 4.22 h
MRT last [7]: 6.98 h
half-life [19]: 4.96 h
half-life [8]: 6.68 h
bioavailability [9]: 42%
IC50 [10]: 12200 nM
IC50 [11]: 14800 nM
IC50 [12]: 35400 nM
inhibition in vivo at 37.5 mg/kg [20]: 10.2%
inhibition in vivo at 75 mg/kg [21]: 9.9%
inhibition in vivo at 150 mg/kg [22]: 21.1%
Activity [23]: Non-toxic
Activity [24]: Non-toxic
Activity [25]: Non-toxic
inhibition in vivo at 75 mg/kg [26]: 42.9%
inhibition in vivo at 37.5 mg/kg [27]: 33%
inhibition in vivo at 75 mg/kg [28]: 23.2%
inhibition in vivo at 150 mg/kg [29]: 38.9%

SMILES: Cc1c(C(=O)Nc2ccc(N3C[C@@H](C)O[C@@H](C)C3)nc2)cccc1-c1ccc(OC(F)(F)F)cc1 [SONIDEGIB]
IC50 [1]: 5.5 nM
Cmax [14]: 1930 ng/mL
Cmax [4]: 1400 ng/mL
AUC(0-t) [15]: 2200 ng·h/mL
AUC(0-t) [5]: 8830 ng·h/mL
Vd [16]: 0.955 L/kg
Vd(app) [13]: 3.40593 L/kg
clearance [17]: 7.69 mL/min/kg
CL/F [6]: 9.72 mL/min/kg
MRT last [18]: 1.58 h
MRT last [7]: 5.4 h
half-life [19]: 1.43 h
half-life [8]: 4.01 h
bioavailability [9]: 80.6%

Next, values leading:

IC50 [1]: 2.31 nM
SMILES: CCN(CC)Cc1ccc(C)c(NC(=O)c2ccc(Nc3nccc(-c4ccc(OC(F)(F)F)cc4)n3)cc2)c1

IC50 [1]: 2.68 nM
SMILES: Cc1ccc(CN2CCCCC2)cc1NC(=O)c1ccc(Nc2nccc(-c3ccc(OC(F)(F)F)cc3)n2)cc1

IC50 [1]: 3.19 nM
SMILES: Cc1ccc(CN(C)C)cc1NC(=O)c1ccc(Nc2ncc(F)c(-c3ccc(OC(F)(F)F)cc3)n2)cc1

IC50 [1]: 0.69 nM
Cmax [4]: 137 ng/mL
AUC(0-t) [5]: 660 ng·h/mL
Vd(app) [13]: 59.60185 L/kg
CL/F [6]: 123 mL/min/kg
MRT last [7]: 4.83 h
half-life [8]: 5.56 h
SMILES: Cc1ccc(CN2CCOCC2)cc1NC(=O)c1ccc(Nc2nccc(-c3ccc(OC(F)(F)F)cc3)n2)cn1

IC50 [1]: 1.83 nM
SMILES: Cc1ccc(CN2CCCC2)cc1NC(=O)c1ccc(Nc2nccc(-c3ccc(OC(F)(F)F)cc3)n2)cc1
